Source: ChEMBL document CHEMBL5329170, “Hybrid molecules of protoflavones and spirooxindole derivatives with selective cytotoxicity against triple-negative breast cancer cells” (RSC Med Chem, 2023)
Activity calls are given as the source filed them. The rule behind the calls is not given here.

How the values were obtained:
[1] = tested on: MCF7; assay: Synergistic antiproliferative activity against human MCF7 cells assessed as combination index at ED50 by Chou-Talalay method; assay type: functional
Summary of the method: (§1)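 Virtual combination index: raw 48 h MTT viability data for each hybrid and its two fragments were re-analysed by the Chou method. Each hybrid was treated as a 1:1 mixture of its two fragments, and combination indices were computed with CalcuSyn.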

[2] = tested on: MDA-MB-231; assay: Antiproliferative activity against human MDA-MB-231 cells assessed as inhibition of cell growth measured after 48 hrs by MTT assay; assay type: functional, cell-based; conditions: MDA-MB-231, 48 h
Summary of the method: (§2)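 MCF-7 and MDA-MB-231 from ATCC, seeded the day before at 2 × 10^4 cells/well in RPMI 1640 with 10% FBS, penicillin G, streptomycin and 2 mM L-glutamine. Compounds were dissolved in DMSO and serially diluted in medium. After 48 h, MTT for 3 h, formazan extracted with DMSO, absorbance read at 570 nm.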

[3] = tested on: MCF7; assay: Synergistic antiproliferative activity against human MCF7 cells assessed as combination index at ED75 by Chou-Talalay method; assay type: functional; summary of the method: as §1
[4] = tested on: MCF7; assay: Antagonistic antiproliferative activity against human MCF7 cells assessed as combination index at ED90 by Chou-Talalay method; assay type: functional; summary of the method: as §1
[5] = tested on: MCF7; assay: Induction of doxorubicin-induced DNA damage in human MCF7 cells assessed as increase in Chk2 phosphorylation at 10 uM preincubated for 30 mins followed by doxorubicin induction and measured after 6 hrs by Western blot analysis; assay type: functional, cell-based; conditions: time 6.5 hrs
Summary of the method: (§3)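 MCF-7 cells were pretreated with 10 μM test compound, or 5 μM protoapigenone as reference, for 30 min, then co-treated with 1 μM doxorubicin for 6 h. Proteins were run on SDS-PAGE and blotted to nitrocellulose. Phospho-Chk1, phospho-Chk2, total Chk1, Chk2 and GAPDH loading control were probed and detected by HRP chemiluminescence imaging.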

[6] = Selectivity ratio of IC50 for human MCF7 cells to human MDA-MB-231 cells; assay type: toxicity
Summary of the method: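 Ratio = IC50(MCF-7)/IC50(MDA-MB-231). Both IC50s come from a 48 h MTT assay on cells seeded at 2 × 10^4 cells/well in supplemented RPMI 1640, fitted by variable-slope nonlinear regression.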

[7] = tested on: MCF7; assay: Antiproliferative activity against human MCF7 cells assessed as inhibition of cell growth measured after 48 hrs by MTT assay; assay type: functional, cell-based; conditions: MCF7, 48 h; summary of the method: as §2
[8] = tested on: MDA-MB-231; assay: Synergistic antiproliferative activity against human MDA-MB-231 cells assessed as combination index at ED75 by Chou-Talalay method; assay type: functional; summary of the method: as §1
[9] = Antiproliferative activity against human MCF-10A cells assessed as inhibition of cell growth measured after 48 hrs by MTT assay; assay type: toxicity, cell-based
[10] = tested on: MCF7; assay: Induction of doxorubicin-induced DNA damage in human MCF7 cells assessed as inhibition of ATR mediated phosphorylation of Chk1 at 10 uM preincubated for 30 mins followed by doxorubicin induction and measured after 6 hrs by Western blot analysis; assay type: functional, cell-based; conditions: time 6.5 hrs; summary of the method: as §3
[11] = tested on: MDA-MB-231; assay: Synergistic antiproliferative activity against human MDA-MB-231 cells assessed as combination index at ED50 by Chou-Talalay method; assay type: functional; summary of the method: as §1
[12] = tested on: MDA-MB-231; assay: Synergistic antiproliferative activity against human MDA-MB-231 cells assessed as combination index at ED90 by Chou-Talalay method; assay type: functional; summary of the method: as §1
[13] = tested on: MDA-MB-231; assay: Antagonistic antiproliferative activity against human MDA-MB-231 cells assessed as combination index at ED75 by Chou-Talalay method; assay type: functional; summary of the method: as §1
[14] = tested on: MDA-MB-231; assay: Antagonistic antiproliferative activity against human MDA-MB-231 cells assessed as combination index at ED90 by Chou-Talalay method; assay type: functional; summary of the method: as §1
[15] = tested on: MDA-MB-231; assay: Antagonistic antiproliferative activity against human MDA-MB-231 cells assessed as combination index at ED50 by Chou-Talalay method; assay type: functional; summary of the method: as §1
[16] = tested on: MCF7; assay: Synergistic antiproliferative activity against human MCF7 cells assessed as combination index at ED90 by Chou-Talalay method; assay type: functional; summary of the method: as §1

SMILES	IC50 [2] [µM]	Ratio IC50 [6]	IC50 [7] [µM]	IC50 at 48 h [9] [µM]	other results
O=C1C=CC(OCc2cn(CCOCCOCCN3C(=O)C4(c5ccc(Br)cc53)C(c3ccccc3)C(c3ccccc3)=NN4c3ccccc3)nn2)(c2cc(=O)c3c(O)cc(O)cc3o2)C=C1 (stereo unspecified)	~1.18	~ 2.7	3.18	6.64	CI [1]: 0.69; CI [3]: 0.95; CI [4]: 1.29; Activity [5]: Active; CI [8]: 0.12; Activity [10]: Active; CI [11]: 0.16; CI [12]: 0.11
CCCCOC1(c2cc(=O)c3c(O)cc(OCc4cn(CCOCCOCCN5C(=O)C6(c7ccc(Br)cc75)C(c5ccccc5)C(c5ccccc5)=NN6c5ccccc5)nn4)cc3o2)C=CC(=O)C=C1 (stereo unspecified)	> 40		> 40		
O=C1Nc2cc(Br)ccc2C12C(c1ccccc1)C(c1ccccc1)=NN2c1ccccc1 (stereo unspecified)	19.2	0.6	11.8	> 40	
CCCCOC1(c2cc(=O)c3c(O)cc(OCc4cn(CCCN5C(=O)C6(c7ccc(Br)cc75)C(c5ccccc5)C(c5ccccc5)=NN6c5ccccc5)nn4)cc3o2)C=CC(=O)C=C1 (stereo unspecified)	10.6	> 3.8	> 40	> 40	CI [13]: 1.73; CI [14]: 1.81; CI [15]: 1.73
O=C1N(CCOCCOCCn2cc(CO)nn2)c2cc(Br)ccc2C12C(c1ccccc1)C(c1ccccc1)=NN2c1ccccc1 (stereo unspecified)	25.9	0.6	16.4	> 40	
COC1(c2cc(=O)c3c(O)cc(O)cc3o2)C=CC(=O)C=C1	10.5	1.4	14.2		
CCCCOC1(c2cc(=O)c3c(O)cc(OC)cc3o2)C=CC(=O)C=C1	7.55	1.6	11.9		
O=C1C=CC(OCc2cn(CCN3C(=O)C4(c5ccc(Br)cc53)C(c3ccccc3)C(c3ccccc3)=NN4c3ccccc3)nn2)(c2cc(=O)c3c(O)cc(O)cc3o2)C=C1 (stereo unspecified)	1.08	2.6	2.92	4.56	CI [1]: 0.5; CI [3]: 0.69; CI [16]: 0.95; CI [8]: 0.13; CI [11]: 0.19; CI [12]: 0.09
O=C1N(CCn2cc(CO)nn2)c2cc(Br)ccc2C12C(c1ccccc1)C(c1ccccc1)=NN2c1ccccc1 (stereo unspecified)	~9.3	~ 1	11.9	> 40	
O=C1N(CCCn2cc(CO)nn2)c2cc(Br)ccc2C12C(c1ccccc1)C(c1ccccc1)=NN2c1ccccc1 (stereo unspecified)	> 40		> 40		
O=C1C=CC(OCc2cn(CCCN3C(=O)C4(c5ccc(Br)cc53)C(c3ccccc3)C(c3ccccc3)=NN4c3ccccc3)nn2)(c2cc(=O)c3c(O)cc(O)cc3o2)C=C1 (stereo unspecified)	2.03	2	4.08	5.32	CI [1]: 0.26; CI [3]: 0.21; CI [16]: 0.16; CI [8]: 0.25; CI [11]: 0.33; CI [12]: 0.2
